Measurements from ChEMBL document CHEMBL1157340, “Highly substituted terphenyls as inhibitors of parasite cGMP-dependent protein kinase activity” (J Nat Prod, 2006).

Columns and labels:
[1] = target: cGMP-dependent protein kinase (Eimeria tenella); assay: Inhibition of Eimeria tenella cGMP-dependent protein kinase assessed as inhibition of transfer of phosphate group by radiometric assay
Toxoplasma gondii = assay: Antiparasitic activity against Toxoplasma gondii in human foreskin fibroblast by beta-galactosidase assay; format: functional, organism-based
In short: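 Human foreskin fibroblasts grown to confluence, then infected with T. gondii strain stably expressing bacterial β-galactosidase; parasite growth allowed 5 days with test samples present. Chlorophenol red-β-D-galactopyranoside added, further 2–4 h incubation, absorbance read at 570 nm as measure of parasite viability. IC50 reported.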

Row | Structure (SMILES) | IC50 [1] [µM] | IC50 (Toxoplasma gondii) [µM]
1 | CN1CCC(c2cc(-c3ccncc3)c(-c3ccc(F)cc3)[nH]2)CC1 | < 0.001 | 0.21
2 | COc1c(O)c(-c2ccccc2)cc(O)c1-c1ccccc1O | 5.2 | 10.4
3 | COc1c(O)c(-c2ccccc2)cc(O)c1-c1cc(O)ccc1O | 5.8 | 9.5
4 | COc1cc(-c2ccccc2)c(O)c(O)c1-c1ccccc1 [TERFEROL] | 3.9 | 26.8
